From publication PMC3988618 (Messenger (Los Angeles, Calif. : Print), 2012)

What was measured:
[1] = molecular target: type 1 InsP3R (InsP3R1) (Mus musculus, UniProt P11881); experiment: Inhibition of Ins; type: cell-based; settings: for IC50: read-out: Ins P3R antagonism IC50 (inhibition of Ins(1,4,5)P3-induced Ca2+ release), permeabilized L15 fibroblasts overexpressing InsP3R1, Ca2+ release induced by 250 nM Ins(1,4,5)P3
Outline: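 Mouse InsP3R1-overexpressing L15 fibroblasts, confluent (days 6–8), saponin-permeabilized (40 μg ml−1, 10 min); stores loaded 45 min with 150 nM free 45Ca2+, ATP, NaN3, pH 6.8; 30 °C. Efflux with 1 mM EGTA plus 10 μM thapsigargin, sampled every 2 min; Ins(1,4,5)P3 given 2 min, compound 6 min around it. Release taken as fractional loss over basal leak; Hill fits; 3–4 experiments in duplicate.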

[2] = system: InsP3R; settings: bovine adrenal cortex microsomes; ref Poitras, 1993; cited from earlier work
[3] = molecular target: InsP3R; settings: ref Vandeput, 2007; cited from earlier work
[4] = molecular target: T1, human type I Ins(1,4,5)P3 5-phosphatase (Homo sapiens, UniProt Q14642); experiment: Ins; type: biochemical; settings: ratio of IC50 values
T1 sequence (Q14642 1-412): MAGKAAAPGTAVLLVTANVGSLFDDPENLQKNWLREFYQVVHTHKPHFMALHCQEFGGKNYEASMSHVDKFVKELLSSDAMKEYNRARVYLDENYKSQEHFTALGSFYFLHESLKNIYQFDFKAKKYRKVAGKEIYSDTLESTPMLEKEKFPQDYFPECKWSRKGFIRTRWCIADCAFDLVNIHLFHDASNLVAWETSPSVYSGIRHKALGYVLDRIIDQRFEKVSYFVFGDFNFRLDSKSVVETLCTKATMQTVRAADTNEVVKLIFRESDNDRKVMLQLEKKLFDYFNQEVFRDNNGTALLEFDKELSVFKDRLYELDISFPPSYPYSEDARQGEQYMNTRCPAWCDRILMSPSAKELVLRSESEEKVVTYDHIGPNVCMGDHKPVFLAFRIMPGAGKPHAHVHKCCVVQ
Outline: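 Recombinant human type I Ins(1,4,5)P3 5-phosphatase; inhibition by test compound read by malachite green phosphate detection with 1.0 μmol Ins(1,4,5)P3 substrate.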

Sequence of type 1 InsP3R (InsP3R1) (P11881 whole entry): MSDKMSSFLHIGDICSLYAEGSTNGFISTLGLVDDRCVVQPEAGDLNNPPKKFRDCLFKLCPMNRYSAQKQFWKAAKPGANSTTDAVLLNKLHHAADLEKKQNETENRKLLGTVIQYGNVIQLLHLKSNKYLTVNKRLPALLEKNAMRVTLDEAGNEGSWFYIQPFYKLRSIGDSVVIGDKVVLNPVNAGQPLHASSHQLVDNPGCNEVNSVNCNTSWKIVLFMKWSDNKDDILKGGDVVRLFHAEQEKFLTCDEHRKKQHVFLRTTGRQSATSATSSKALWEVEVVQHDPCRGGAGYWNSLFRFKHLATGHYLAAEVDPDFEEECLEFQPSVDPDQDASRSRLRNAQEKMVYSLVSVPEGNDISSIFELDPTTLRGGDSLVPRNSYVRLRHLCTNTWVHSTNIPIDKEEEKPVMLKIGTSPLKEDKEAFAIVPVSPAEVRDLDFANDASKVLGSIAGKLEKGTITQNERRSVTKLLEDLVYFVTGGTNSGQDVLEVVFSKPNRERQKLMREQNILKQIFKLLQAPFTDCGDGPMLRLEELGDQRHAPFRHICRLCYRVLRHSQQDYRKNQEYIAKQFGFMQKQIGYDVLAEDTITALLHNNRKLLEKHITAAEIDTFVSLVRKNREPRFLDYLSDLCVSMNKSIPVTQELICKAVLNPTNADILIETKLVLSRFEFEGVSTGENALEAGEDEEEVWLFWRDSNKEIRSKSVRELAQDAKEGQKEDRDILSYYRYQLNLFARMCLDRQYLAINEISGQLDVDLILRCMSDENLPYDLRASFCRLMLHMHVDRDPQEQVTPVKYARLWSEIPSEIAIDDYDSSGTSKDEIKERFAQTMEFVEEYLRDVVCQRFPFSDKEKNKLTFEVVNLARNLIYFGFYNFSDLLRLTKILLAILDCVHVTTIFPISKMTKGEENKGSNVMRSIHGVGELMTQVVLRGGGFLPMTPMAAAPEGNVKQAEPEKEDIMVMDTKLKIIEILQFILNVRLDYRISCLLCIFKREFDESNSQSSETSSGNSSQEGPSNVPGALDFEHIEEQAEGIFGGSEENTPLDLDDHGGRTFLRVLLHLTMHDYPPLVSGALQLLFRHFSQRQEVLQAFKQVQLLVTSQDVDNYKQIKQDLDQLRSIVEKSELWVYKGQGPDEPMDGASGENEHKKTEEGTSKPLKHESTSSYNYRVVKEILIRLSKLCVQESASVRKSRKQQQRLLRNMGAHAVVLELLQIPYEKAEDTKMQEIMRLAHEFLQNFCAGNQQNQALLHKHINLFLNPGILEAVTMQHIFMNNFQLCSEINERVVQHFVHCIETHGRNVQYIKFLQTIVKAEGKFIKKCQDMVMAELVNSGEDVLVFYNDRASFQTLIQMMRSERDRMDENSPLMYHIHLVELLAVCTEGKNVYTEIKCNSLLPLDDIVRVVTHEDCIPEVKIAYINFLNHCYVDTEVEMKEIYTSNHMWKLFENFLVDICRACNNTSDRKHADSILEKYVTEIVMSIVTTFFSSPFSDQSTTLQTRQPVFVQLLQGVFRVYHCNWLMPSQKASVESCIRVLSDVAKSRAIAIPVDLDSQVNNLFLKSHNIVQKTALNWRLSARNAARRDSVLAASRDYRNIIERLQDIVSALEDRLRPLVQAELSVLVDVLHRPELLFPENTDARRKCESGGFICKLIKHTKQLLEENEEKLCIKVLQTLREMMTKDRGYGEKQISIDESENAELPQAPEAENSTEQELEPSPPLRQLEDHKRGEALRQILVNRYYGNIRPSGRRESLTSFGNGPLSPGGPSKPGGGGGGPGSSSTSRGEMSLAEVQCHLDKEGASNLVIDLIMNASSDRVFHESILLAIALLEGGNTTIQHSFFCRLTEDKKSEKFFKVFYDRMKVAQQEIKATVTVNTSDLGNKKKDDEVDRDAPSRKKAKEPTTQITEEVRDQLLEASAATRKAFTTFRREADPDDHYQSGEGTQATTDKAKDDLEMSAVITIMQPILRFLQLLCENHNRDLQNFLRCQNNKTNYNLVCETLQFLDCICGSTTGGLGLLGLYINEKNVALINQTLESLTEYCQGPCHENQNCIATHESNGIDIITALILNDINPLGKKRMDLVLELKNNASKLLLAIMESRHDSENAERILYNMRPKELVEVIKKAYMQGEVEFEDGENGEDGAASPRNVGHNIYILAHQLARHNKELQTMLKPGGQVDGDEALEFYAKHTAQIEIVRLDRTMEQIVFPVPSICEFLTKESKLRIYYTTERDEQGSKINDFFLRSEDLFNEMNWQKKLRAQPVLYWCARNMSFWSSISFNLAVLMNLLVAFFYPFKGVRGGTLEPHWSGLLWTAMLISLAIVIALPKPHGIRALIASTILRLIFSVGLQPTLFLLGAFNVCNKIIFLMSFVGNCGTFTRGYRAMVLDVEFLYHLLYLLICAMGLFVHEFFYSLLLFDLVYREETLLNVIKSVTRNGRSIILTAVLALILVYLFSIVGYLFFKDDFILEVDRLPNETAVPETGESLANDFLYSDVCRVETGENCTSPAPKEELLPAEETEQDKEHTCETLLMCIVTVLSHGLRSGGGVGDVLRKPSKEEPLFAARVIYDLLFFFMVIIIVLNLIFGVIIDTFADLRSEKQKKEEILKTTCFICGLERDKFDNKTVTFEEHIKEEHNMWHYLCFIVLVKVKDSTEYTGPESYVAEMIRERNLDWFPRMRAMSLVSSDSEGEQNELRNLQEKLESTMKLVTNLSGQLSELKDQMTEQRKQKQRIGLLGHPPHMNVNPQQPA

O=P(O)(O)O[C@@H]1[C@H](O)[C@H](O)[C@@H](OP(=O)(O)O)[C@H](OP(=O)(O)O)[C@H]1O [Compound 1, Myo-inositol 1,4,5-trisphosphate, reference compound]
Kd ([1]; read-out: apparent Kd for Ins(1,4,5)P3 at the receptor, absence of (8), Lineweaver-Burk plot of Ca2+ release): 400 nM

O=P(O)(O)Oc1ccc(OP(=O)(O)O)c(OP(=O)(O)O)c1 [Compound 2, Benzene 1,2,4-trisphosphate]
Blocking of [3H]Ins(1,4,5)P3 binding, fold weaker than Ins(1,4,5)P3 [2]: ~10,000 fold

O=P(O)(O)Oc1cc(OP(=O)(O)O)cc(-c2c(OP(=O)(O)O)cc(OP(=O)(O)O)cc2OP(=O)(O)O)c1 [Compound 4, biphenyl 2,3′,4,5′,6-pentakisphosphate, reference compound]
IC50 [1]: 417 nM | IC50 as Ins(1,4,5)P3 receptor antagonist [3]: low micromolar range

O=P(O)(O)Oc1cc(OP(=O)(O)O)c(-c2cc(OP(=O)(O)O)c(OP(=O)(O)O)cc2OP(=O)(O)O)cc1OP(=O)(O)O [Compound 8, 2,2′,4,4′,5,5′-Biphenylhexakisphosphate]
5-phosphatase inhibition, fold more potent than (10) [4]: ≥ 20 fold | 5-phosphatase inhibition, times better than (4) [4]: ~4 times | Mode of inhibition at the InsP3R ([1]; 200 nM compound at various Ins(1,4,5)P3 concentrations, Lineweaver-Burk plot): competitive inhibitor | Effect on Ins(1,4,5)P3-induced Ca2+ release ([1]; 200 nM compound, low (0.1 μM) Ins(1,4,5)P3, not at high (3 μM) Ins(1,4,5)P3): strongly inhibited | IC50 [1]: 187 nM

O=P(O)(O)Oc1cc(OP(=O)(O)O)c(OP(=O)(O)O)cc1OCCOc1cc(OP(=O)(O)O)c(OP(=O)(O)O)cc1OP(=O)(O)O [Compound 9]
5-phosphatase inhibition, fold weaker than (8) [4]: 7 fold | IC50 [1]: 380 nM

O=P(O)(O)Oc1ccc(OCCOc2ccc(OP(=O)(O)O)c(OP(=O)(O)O)c2)cc1OP(=O)(O)O [Compound 10]
IC50 [1]: > 5000 nM | Inhibition of Ca2+ release ([1]; up to 10 μM compound, 250 nM Ins(1,4,5)P3): ineffective
